Results reported in ChEMBL document CHEMBL1140055, “Mixed-lineage kinase 1 and mixed-lineage kinase 3 subtype-selective dihydronaphthyl[3,4-a]pyrrolo[3,4-c]carbazole-5-ones: optimization, mixed-lineage kinase 1 crystallography, and oral in vivo activity in 1-methyl-4-phenyltetrahydropyridine models” (J Med Chem, 2008).
One block for each molecule: values may come before it. Active and inactive are the calls of the source. The rule behind the calls is not given here.

What was measured:
[1] = target: T1, Mitogen-activated protein kinase kinase kinase 9 (Homo sapiens, UniProt P80192); experiment: Inhibition of GST-fused human MLK1 at 1 uM
Method in brief: (§1)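 Baculovirus-expressed GST fusions of human MLK1 or MLK3 kinase domain (50 ng MLK1, 100 ng MLK3), myelin basic protein substrate at 500 µg/mL.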
Target sequence in this assay (P80192 whole entry, looked up, the tested form may be a part): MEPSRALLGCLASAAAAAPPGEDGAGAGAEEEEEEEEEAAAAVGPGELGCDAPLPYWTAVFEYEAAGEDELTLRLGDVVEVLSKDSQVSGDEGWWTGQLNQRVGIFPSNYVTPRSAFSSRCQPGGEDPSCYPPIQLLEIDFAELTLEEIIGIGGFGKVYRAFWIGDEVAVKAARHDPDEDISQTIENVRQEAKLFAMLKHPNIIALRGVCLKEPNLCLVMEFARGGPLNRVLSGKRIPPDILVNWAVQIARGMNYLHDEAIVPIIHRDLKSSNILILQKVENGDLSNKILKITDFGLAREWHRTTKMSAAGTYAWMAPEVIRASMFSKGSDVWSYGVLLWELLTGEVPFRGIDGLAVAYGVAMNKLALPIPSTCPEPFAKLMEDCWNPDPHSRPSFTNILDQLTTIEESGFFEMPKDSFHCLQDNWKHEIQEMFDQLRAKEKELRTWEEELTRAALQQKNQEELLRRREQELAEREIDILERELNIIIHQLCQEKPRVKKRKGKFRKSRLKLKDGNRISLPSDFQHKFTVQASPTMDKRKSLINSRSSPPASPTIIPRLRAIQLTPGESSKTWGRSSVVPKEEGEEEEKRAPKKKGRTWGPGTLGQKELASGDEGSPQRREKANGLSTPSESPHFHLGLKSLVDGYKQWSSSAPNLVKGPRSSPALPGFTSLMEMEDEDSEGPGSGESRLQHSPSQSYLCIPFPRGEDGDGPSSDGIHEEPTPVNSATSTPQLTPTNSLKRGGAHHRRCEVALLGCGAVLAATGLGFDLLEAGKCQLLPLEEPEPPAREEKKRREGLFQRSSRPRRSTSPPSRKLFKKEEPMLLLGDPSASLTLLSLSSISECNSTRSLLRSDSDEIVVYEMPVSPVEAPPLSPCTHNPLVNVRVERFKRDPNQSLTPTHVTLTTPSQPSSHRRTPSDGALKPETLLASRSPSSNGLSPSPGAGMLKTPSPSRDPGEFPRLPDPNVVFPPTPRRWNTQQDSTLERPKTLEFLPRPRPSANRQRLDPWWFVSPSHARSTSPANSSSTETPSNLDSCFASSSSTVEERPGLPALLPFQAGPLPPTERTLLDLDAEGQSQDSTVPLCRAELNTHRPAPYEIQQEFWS

[2] = target: T2, Mitogen-activated protein kinase kinase kinase 11 (Homo sapiens, UniProt Q16584); experiment: Inhibition of GST-fused human MLK3 at 1 uM; method in brief: as §1
Target sequence in this assay (Q16584 whole entry, looked up, the tested form may be a part): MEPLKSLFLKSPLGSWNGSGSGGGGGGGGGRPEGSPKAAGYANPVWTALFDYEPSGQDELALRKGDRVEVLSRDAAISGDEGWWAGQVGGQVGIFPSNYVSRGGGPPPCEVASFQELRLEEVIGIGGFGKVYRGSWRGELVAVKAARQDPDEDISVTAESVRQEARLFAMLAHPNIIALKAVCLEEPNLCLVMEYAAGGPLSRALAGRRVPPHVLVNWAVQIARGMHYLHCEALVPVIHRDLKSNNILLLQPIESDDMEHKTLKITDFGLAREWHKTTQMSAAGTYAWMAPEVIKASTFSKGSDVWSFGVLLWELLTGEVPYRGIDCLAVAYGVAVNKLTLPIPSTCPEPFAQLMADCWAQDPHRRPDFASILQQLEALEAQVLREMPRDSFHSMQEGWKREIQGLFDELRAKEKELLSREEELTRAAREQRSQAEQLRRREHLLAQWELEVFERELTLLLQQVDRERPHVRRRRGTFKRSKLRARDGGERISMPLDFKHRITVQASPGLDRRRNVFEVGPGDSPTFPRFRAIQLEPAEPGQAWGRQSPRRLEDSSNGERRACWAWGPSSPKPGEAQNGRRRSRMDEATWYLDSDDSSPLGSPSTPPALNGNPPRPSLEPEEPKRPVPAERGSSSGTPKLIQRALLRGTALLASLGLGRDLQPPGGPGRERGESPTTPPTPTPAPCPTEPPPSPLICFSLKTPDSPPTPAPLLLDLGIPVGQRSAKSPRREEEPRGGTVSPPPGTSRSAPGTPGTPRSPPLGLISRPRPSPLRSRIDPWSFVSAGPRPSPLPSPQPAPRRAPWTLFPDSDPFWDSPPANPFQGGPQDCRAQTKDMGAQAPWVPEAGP

[3] = target: Vascular endothelial growth factor receptor 3 (Homo sapiens, UniProt P35916); experiment: Inhibition of human VEGFR3 expressed in baculovirus insect cell system
Sequence of Vascular endothelial growth factor receptor 3 (P35916 whole entry): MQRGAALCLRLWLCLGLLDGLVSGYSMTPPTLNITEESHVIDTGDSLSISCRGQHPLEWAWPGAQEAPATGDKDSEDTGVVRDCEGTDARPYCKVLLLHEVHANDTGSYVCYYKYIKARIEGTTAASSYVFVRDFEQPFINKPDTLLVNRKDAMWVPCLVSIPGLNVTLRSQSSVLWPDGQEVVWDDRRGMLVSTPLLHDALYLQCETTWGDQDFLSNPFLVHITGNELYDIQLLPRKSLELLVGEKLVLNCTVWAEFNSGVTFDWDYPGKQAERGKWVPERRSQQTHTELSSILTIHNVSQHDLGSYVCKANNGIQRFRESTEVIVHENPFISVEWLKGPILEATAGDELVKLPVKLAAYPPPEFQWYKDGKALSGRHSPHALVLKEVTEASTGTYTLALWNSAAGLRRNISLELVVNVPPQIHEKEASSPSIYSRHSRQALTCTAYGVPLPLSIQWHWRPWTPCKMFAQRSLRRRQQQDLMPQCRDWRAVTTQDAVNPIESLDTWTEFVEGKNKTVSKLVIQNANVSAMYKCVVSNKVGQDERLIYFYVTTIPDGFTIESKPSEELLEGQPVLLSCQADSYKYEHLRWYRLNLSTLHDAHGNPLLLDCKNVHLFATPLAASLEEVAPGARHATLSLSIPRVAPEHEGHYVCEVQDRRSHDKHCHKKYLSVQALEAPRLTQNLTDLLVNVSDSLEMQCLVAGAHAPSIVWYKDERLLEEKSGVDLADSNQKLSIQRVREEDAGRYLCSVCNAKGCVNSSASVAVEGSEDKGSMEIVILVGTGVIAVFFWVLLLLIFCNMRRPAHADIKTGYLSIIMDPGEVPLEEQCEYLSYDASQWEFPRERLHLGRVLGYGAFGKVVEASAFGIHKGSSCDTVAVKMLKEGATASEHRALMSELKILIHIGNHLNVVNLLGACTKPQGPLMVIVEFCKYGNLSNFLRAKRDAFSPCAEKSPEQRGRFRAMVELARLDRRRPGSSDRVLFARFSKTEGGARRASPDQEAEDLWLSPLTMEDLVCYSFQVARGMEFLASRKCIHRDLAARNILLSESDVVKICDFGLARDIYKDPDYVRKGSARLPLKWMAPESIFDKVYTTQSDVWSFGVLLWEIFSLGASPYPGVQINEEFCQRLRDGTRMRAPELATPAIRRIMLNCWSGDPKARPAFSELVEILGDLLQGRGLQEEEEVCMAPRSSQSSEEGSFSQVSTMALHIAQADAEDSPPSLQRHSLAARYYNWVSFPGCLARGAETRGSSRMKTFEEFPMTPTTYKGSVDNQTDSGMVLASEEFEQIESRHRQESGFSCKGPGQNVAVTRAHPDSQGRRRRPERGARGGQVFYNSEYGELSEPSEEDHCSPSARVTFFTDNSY

Mus musculus [4] = experiment: Inhibition of MPTP-induced increase in pMKK4 levels in mouse at 1 mg/kg, sc administered 2 hrs before MPTP challenge followed by 10 mg/kg, sc 2 hrs after MPTP challenge
SH-SY5Y = experiment: Neuroprotective activity against human SH-SY5Y cells assessed as inhibition of MPP+-induced cell death; type: functional, cell-based
[5] = target: T1, Mitogen-activated protein kinase kinase kinase 9; experiment: Inhibition of GST-fused human MLK1 expressed in CHO cells assessed as MKK4 phosphorylation; type: cell-based
Method in brief: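 CHO cells transfected with MLK1 plus dominant-negative MKK4 cDNA; phospho-MKK4 quantified by ELISA; IC50 derived.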
Target sequence in this assay (P80192 whole entry, the tested form may be a part): as the sequence (P80192 whole entry, looked up, the tested form may be a part) above

[6] = target: Vascular endothelial growth factor receptor 1 (Homo sapiens, UniProt P17948); experiment: Inhibition of human VEGFR1 expressed in baculovirus insect cell system
[7] = target: Vascular endothelial growth factor receptor 2 (Homo sapiens, UniProt P35968); experiment: Inhibition of human VEGFR2 expressed in baculovirus insect cell system
Sequence of Vascular endothelial growth factor receptor 2 (P35968 whole entry, the tested form may be a part): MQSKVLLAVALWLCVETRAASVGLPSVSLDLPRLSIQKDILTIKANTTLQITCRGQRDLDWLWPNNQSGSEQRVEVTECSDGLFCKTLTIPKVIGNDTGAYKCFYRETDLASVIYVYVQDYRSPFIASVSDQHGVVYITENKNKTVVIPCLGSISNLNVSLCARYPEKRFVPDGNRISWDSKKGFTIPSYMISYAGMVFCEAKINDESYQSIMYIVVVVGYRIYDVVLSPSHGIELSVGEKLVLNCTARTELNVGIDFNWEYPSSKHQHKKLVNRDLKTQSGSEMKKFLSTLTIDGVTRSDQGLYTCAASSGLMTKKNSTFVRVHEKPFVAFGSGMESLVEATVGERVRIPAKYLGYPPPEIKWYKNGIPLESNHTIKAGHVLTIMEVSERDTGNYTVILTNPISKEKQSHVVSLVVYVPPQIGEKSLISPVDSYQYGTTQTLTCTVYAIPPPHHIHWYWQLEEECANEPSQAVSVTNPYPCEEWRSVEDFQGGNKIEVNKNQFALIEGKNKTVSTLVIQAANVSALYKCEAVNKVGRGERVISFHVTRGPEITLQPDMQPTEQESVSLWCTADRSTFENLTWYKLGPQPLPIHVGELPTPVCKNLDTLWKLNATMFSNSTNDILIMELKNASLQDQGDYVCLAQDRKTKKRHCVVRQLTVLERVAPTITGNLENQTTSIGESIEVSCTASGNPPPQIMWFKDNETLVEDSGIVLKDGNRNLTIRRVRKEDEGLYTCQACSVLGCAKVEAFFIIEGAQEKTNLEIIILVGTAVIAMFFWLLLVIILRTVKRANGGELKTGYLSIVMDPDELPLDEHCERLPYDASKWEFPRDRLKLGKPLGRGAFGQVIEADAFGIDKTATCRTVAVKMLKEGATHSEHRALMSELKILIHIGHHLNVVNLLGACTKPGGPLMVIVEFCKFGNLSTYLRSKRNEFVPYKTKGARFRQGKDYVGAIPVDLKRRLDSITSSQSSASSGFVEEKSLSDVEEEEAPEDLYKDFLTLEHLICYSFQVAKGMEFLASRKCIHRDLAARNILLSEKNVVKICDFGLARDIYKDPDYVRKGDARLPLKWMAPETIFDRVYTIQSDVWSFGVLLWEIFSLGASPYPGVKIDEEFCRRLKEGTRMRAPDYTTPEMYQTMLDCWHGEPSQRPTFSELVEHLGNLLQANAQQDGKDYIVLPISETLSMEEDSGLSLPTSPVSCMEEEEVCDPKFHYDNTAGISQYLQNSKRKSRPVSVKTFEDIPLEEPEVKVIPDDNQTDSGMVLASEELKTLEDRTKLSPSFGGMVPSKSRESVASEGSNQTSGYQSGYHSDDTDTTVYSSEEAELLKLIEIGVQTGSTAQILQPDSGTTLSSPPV

[8] = target: T2, Mitogen-activated protein kinase kinase kinase 11; experiment: Inhibition of GST-fused human MLK3
Method in brief: (§2)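 GST fusions of human MLK kinase domains from baculovirus (50 ng MLK1_KD, 150 ng MLK2_KD/LZ, 100 ng MLK3_KD), substrate 500 µg/mL myelin basic protein. Buffer 20 mM Hepes pH 7.2, 5 mM EGTA, 15 mM MgCl2, 1 mM DTT, 25 mM β-glycerophosphate, 0.1% BSA, 2% DMSO.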
Target sequence in this assay (Q16584 whole entry, the tested form may be a part): as the sequence (Q16584 whole entry, looked up, the tested form may be a part) above

Mus musculus [9] = experiment: Neuroprotective activity against MPTP-induced loss of striatal dopamine markers in mouse at 2 mg/kg, po administered once daily; type: functional, organism-based; set-up: dose 2 mg/kg
Method in brief: (§3)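 Mouse MPTP neurotoxicity: low dose 20 mg/kg sc, assessing striatal DA terminals by GBR-12935 binding; high dose 40 mg/kg sc, assessing striatal DA markers and substantia nigra cell bodies by TH immunoreactivity. Test compounds given orally, q.d. or b.i.d.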

[10] = target: Fibroblast growth factor receptor 1 (Homo sapiens, UniProt P11362); experiment: Inhibition of human FGFR1 expressed in baculovirus insect cell system
[11] = AUC in Sprague-Dawley rat at 4 mg/kg, po; type: ADME, organism-based; set-up: dose 4 mg/kg, route oral; settings: plasma
Method in brief: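 Rats were fasted overnight, then dosed by oral gavage in 50% Tween 80, 40% propylene carbonate and 10% propylene glycol. Serial heparinized blood samples were taken from the lateral tail vein at seven times over 6 h. Plasma was deproteinized with acetonitrile and analysed for drug against an internal standard by LC-MS/MS.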

[12] = target: Tyrosine-protein kinase Lck (Homo sapiens, UniProt P06239); experiment: Inhibition of human Lck expressed in baculovirus insect cell system
[13] = target: T3, Dual specificity mitogen-activated protein kinase kinase 4 (Homo sapiens, UniProt P45985); experiment: Inhibition of human MKK4/7 expressed in baculovirus insect cell system
T3 sequence (P45985 whole entry): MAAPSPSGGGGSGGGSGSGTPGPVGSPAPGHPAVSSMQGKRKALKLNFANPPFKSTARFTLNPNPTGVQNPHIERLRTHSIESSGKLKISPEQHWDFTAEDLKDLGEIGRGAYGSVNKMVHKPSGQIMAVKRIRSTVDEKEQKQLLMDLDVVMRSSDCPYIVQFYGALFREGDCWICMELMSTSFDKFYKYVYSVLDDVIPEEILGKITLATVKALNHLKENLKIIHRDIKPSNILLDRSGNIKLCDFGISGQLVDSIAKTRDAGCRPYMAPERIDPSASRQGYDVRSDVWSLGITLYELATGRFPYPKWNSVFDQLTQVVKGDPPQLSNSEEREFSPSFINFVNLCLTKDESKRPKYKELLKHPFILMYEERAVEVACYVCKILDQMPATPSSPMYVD

[14] = target: High affinity nerve growth factor receptor (Homo sapiens, UniProt P04629); experiment: Inhibition of human TrkA expressed in baculovirus insect cell system
[15] = target: c-Jun N-terminal kinase, JNK (Homo sapiens, UniProt P45983+P53779+P45984); experiment: Inhibition of human JNK expressed in baculovirus insect cell system
Protein kinase C (PKC) = experiment: Inhibition of human PKC expressed in baculovirus insect cell system
[16] = target: T1, Mitogen-activated protein kinase kinase kinase 9; experiment: Inhibition of GST-fused human MLK1; method in brief: as §2
Target sequence in this assay (P80192 whole entry, the tested form may be a part): as the sequence (P80192 whole entry, looked up, the tested form may be a part) above

[17] = target: Mitogen-activated protein kinase 14 (Homo sapiens, UniProt Q16539); experiment: Inhibition of human P38alpha expressed in baculovirus insect cell system
[18] = Volume of distribution in Sprague-Dawley rat at 2 mg/kg, iv; type: ADME, organism-based; set-up: dose 2 mg/kg, route intravenous; settings: in vivo
Method in brief: (§4)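 Rat PK: iv dose into lateral tail vein in 3% DMSO/30% solutol/67% PBS; oral gavage in 50% Tween 80/40% propylene carbonate/10% propylene glycol, rats fasted overnight before oral dosing. Serial tail-vein blood at seven times over 6 h into heparinized tubes. Plasma protein-precipitated with acetonitrile, analysed with internal standard by LC-MS/MS. Bioavailability from iv versus po AUCs.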

[19] = Cmax in Sprague-Dawley rat at 4 mg/kg, po; type: ADME, organism-based; set-up: dose 4 mg/kg, route oral; settings: in vivo
[20] = target: Tyrosine-protein kinase Fyn (Homo sapiens, UniProt P06241); experiment: Inhibition of human Fyn kinase expressed in baculovirus insect cell system
[21] = AUC in Sprague-Dawley rat at 2 mg/kg, iv; type: ADME, organism-based; set-up: dose 2 mg/kg, route intravenous; settings: plasma
Method in brief: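 Single intravenous dose into the lateral tail vein in 3% DMSO, 30% solutol and 67% phosphate-buffered saline. Serial heparinized blood samples were taken from the lateral tail vein at seven times over 6 h. Plasma was separated by centrifugation, deproteinized with acetonitrile and analysed for drug against an internal standard by LC-MS/MS.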

[22] = Half life in Sprague-Dawley rat at 2 mg/kg, iv; type: ADME, organism-based; set-up: dose 2 mg/kg, route intravenous; settings: in vivo; method in brief: as §4
Mus musculus [23] = experiment: Neuroprotective activity against MPTP-induced loss of substantia nigra dopamine cell bodies in mouse at 2 mg/kg, po administered once daily; type: functional, organism-based; set-up: dose 2 mg/kg; method in brief: as §3
Cyclin-dependent kinase = experiment: Inhibition of human CDK expressed in baculovirus insect cell system
[24] = Plasma concentration in mouse at 6.7 mg/kg, po administered 2 hrs before MPTP challenge followed by 40 mg/kg, sc 2 hrs after MPTP challenge; type: ADME, organism-based; settings: other: po followed by sc
Method in brief: (§5)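 Mice dosed orally at 6.7 mg/kg 2 h before and 2 h after MPTP (40 mg/kg sc). Substantia nigra dissected 2 h after second dose; pMKK4 measured by immunoblot against treated and control groups. Plasma drug levels taken 2 h after dosing (4 h post-MPTP).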

[25] = target: Serine/threonine-protein kinase Chk1/2 (Homo sapiens, UniProt O96017+O14757); experiment: Inhibition of human CHK1/2 expressed in baculovirus insect cell system
[26] = target: Platelet-derived growth factor receptor beta (Homo sapiens, UniProt P09619); experiment: Inhibition of human PDGFRbeta expressed in baculovirus insect cell system
[27] = Oral bioavailability in Sprague-Dawley rat at 4 mg/kg; type: ADME, organism-based; settings: in vivo; method in brief: as §4
[28] = Clearance in Sprague-Dawley rat at 2 mg/kg, iv; type: ADME, organism-based; set-up: dose 2 mg/kg, route intravenous; settings: in vivo; method in brief: as §4
[29] = Inhibition of human IRK expressed in baculovirus insect cell system
Mus musculus [30] = experiment: Inhibition of MPTP-induced increase in pMKK4 levels in mouse at 6.7 mg/kg, po administered 2 hrs before MPTP challenge followed by 40 mg/kg, sc 2 hrs after MPTP challenge; type: functional; method in brief: as §5
[31] = Metabolic stability in rat liver S9 fraction after 2 hrs in presence of NADPH; type: ADME, subcellular; settings: read-out: Stability
Method in brief: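 Incubated 2 h in rat liver S9 preparation with NADPH; percent parent remaining reported.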

[32] = target: Mitogen-activated protein kinase kinase kinase 10 (Homo sapiens, UniProt Q02779); experiment: Inhibition of human MLK2 expressed in baculovirus insect cell system
Method in brief: as §2, with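 “DMSO. […] 15 min at 37 °C, TCA precipitation, scintillation counting. IC50 by variable-slope sigmoidal fit, average of duplicates within 20%.” for “DMSO.”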

[33] = Half life in Sprague-Dawley rat at 4 mg/kg, po; type: ADME, organism-based; set-up: dose 4 mg/kg, route oral; settings: in vivo

inhibition [1]: 35%
inhibition [2]: 4%
SMILES: O=C1NCc2c1c1c(c3c2c2ccccc2n3CCO)CCc2cc(OC3CCCCC3)ccc2-1

IC50 [3]: 39 nM
IC50 [5]: 72 nM
IC50 [6]: 209 nM
IC50 [7]: 43 nM
IC50 [8]: 64 nM
SMILES: CCSCc1ccc2c(c1)c1c3c(c4c5cc(CSCC)ccc5n5c4c1n2[C@H]1C[C@](O)(C(=O)OC)[C@]5(C)O1)CNC3=O [CEP-1347]
inhibition (INH) (Mus musculus [4]): 45%
IC50 (SH-SY5Y): 5.3 nM

inhibition [1]: 52%
inhibition [2]: 40%
SMILES: COCCOc1ccc2c(c1)CCc1c-2c2c(c3c4ccccc4n(CCO)c13)CNC2=O

IC50 [10]: > 10000 nM
AUC [11]: 1990 ng·h/mL
IC50 [12]: 6400 nM
IC50 [13]: > 3000 nM
IC50 [14]: 1270 nM
IC50 [15]: > 30000 nM
IC50 (Protein kinase C (PKC)): > 10000 nM
IC50 [16]: 103 nM
IC50 [17]: > 10000 nM
Vd [18]: 0.9 L/kg
IC50 [3]: > 10000 nM
Cmax [19]: 572 ng/mL
IC50 [20]: 3400 nM
AUC [21]: 1730 ng·h/mL
half-life [22]: 0.6 h
IC50 [5]: 127 nM
IC50 (Cyclin-dependent kinase): > 10000 nM
concentration at 2 h [24]: 250 nM
IC50 [25]: > 10000 nM
IC50 [26]: > 10000 nM
bioavailability [27]: 57%
IC50 [6]: > 10000 nM
clearance [28]: 19 mL/min/kg
IC50 [7]: 4720 nM
remaining at 2 h [31]: 44%
IC50 [8]: 55 nM
IC50 [32]: 1580 nM
half-life [33]: 1.4 h
SMILES: COc1ccc2c(c1)CCc1c-2c2c(c3c4ccccc4n(CCO)c13)CNC2=O
Activity (Mus musculus [9]): Active
IC50 (SH-SY5Y): 32 nM
Activity (Mus musculus [23]): Active
IC50 [29]: > 10000 nM
inhibition (INH) (Mus musculus [30]): 68%
